Published values pooled from the literature.
Each line is one published result; the experiments were not run side by side.
Observed: cell growth or viability

| Compound | cell line | technique | concentration | time | quantity | value |
| --- | --- | --- | --- | --- | --- | --- |
| C[C@@H]1[C@H](O)[C@@H](C)/C=C/C=C/C=C/C=C/C=C/C=C/C=C/[C@H](O[C@@H]2O[C@H](C)[C@@H](O)[C@H](N)[C@@H]2O)C[C@@H]2O[C@](O)(C[C@@H](O)C[C@@H](O)[C@H](O)CC[C@@H](O)C[C@@H](O)CC(=O)O[C@H]1C)C[C@H](O)[C@H]2C(=O)O | DH82 | MTS | 200 µM | 72 h | inhibition | 42% |
| COc1ccc(NC(=O)c2c(Nc3ccccc3)sc(C(=O)NN=Cc3ccc(Cl)cc3)c2NC(C)=O)cc1 | HCT-116 | SRB | 10 µM | 48 h | viability | 61.3% |
| Cc1ccc(C(=O)NCc2ccsc2)cc1C#Cc1cn(C)c2ncnc(N)c12 | 32D |  |  |  | GI50 | 106 nM |
| Clc1ccccc1-c1ccc(CNCC2(N3CCCC3)COC2)o1 | U-87 MG |  | 30 µM | 48 h | viability | 63.6% |
| COc1ccc(/C=C/c2coc3ccc(OC)cc3c2=O)cc1 | HSC-2 | MTT |  | 23 h | CC50 | 2600 nM |
| CC(C)Cc1nn(C)c(=O)c2c(SCCCO)n(Cc3cc(NCCCCCN)nc4ccccc34)cc12 | Raji | MTT |  | 96 h | EC50 | 55 nM |
| Cn1nnc2c(C(N)=O)ncn2c1=O | AGS |  |  |  | EC50 | 310000 nM |
| COc1ccc(-c2ccc(-c3ccc(C(=N)N)nc3)s2)cc1Cl | EKVX | SRB |  |  | GI50 | 1790 nM |
| FC1CCN(C2(CNCc3ccc(-c4ccccc4Cl)o3)COC2)C1 (stereo not shown) | U-87 MG |  | 30 µM | 48 h | viability | 45.4% |
| COc1ccc(NC(=O)c2c(Nc3ccccc3)sc(C#N)c2NC(=O)CNc2ccccc2Cl)cc1 | HCT-116 | SRB | 10 µM | 48 h | viability | 62.9% |
| CCn1c(=O)c(-c2cc(NC(=O)Nc3ccccc3)c(F)cc2Br)cc2cnc(NC)cc21 | 32D |  |  |  | GI50 | > 3000 nM |
| COc1ccc(-c2ccc(-c3ccc(C(=N)N)nc3)s2)cc1 | OVCAR-8 | SRB |  |  | GI50 | 2120 nM |
| COc1ccc2occ(/C=C/c3ccc(O)cc3)c(=O)c2c1 | HSC-2 | MTT |  | 23 h | CC50 | < 390 nM |
| Cc1ccc(C(=O)NCc2ccsc2)cc1C#Cc1cn(C2CCC2)c2ncnc(N)c12 | 32D |  |  |  | GI50 | > 1000 nM |
| CC(C)Cc1nn(C)c(=O)c2c(SCCCO)n(Cc3ccnc(NCCCCCN)c3)cc12 | Raji | MTT |  | 96 h | EC50 | 690 nM |
| COc1ccc(NC(=O)c2c(Nc3ccccc3)sc(C#N)c2NC(=O)CNc2ccccc2[N+](=O)[O-])cc1 | HCT-116 | SRB | 10 nM | 48 h | viability | 90.4% |
| CC#CC(=O)N1CC[C@@H](n2cc(-c3ccc(Oc4c(F)cccc4F)cc3)c3c(N)n[nH]c(=O)c32)C1 | DOHH-2 | ATP luminescence |  | 72 h | GI50 | 8580 nM |
| COc1ccc(NC(=O)c2c(Nc3ccccc3)sc(C(=O)NN=Cc3ccc(C)cc3)c2NC(C)=O)cc1 | HCT-116 | SRB | 100 µM | 48 h | viability | 76.1% |
| CCc1ncn(CC(c2c[nH]c3ccc(C)cc23)c2c[nH]c3ccc(C)cc23)c1C(=O)OC | DH82 | MTS | 20 µM | 24 h | inhibition | 6.1% |
| c1ccc(-c2ccc(CNCC3(N4CCCC4)COC3)s2)cc1 | U-87 MG |  | 30 µM | 48 h | viability | 55.6% |
| COc1ccc(NC(=O)c2c(Nc3ccccc3)sc(C#N)c2NC(=O)CNc2ccc(Br)cc2)cc1 | HCT-116 | SRB | 0.1 µM | 48 h | viability | 80.6% |
| COc1ccc2occ(/C=C/c3cc(OC)c(OC)c(OC)c3)c(=O)c2c1 | HSC-2 | MTT |  | 23 h | CC50 | 4200 nM |
| COc1ccc(NC(=O)c2c(Nc3ccccc3)sc(C(=O)NN=Cc3ccccc3)c2NC(C)=O)cc1 | HCT-116 | SRB | 1 µM | 48 h | viability | 77.3% |
| Cc1cn(CC(c2cn(C)c3ccccc23)c2cn(C)c3ccccc23)nn1 | DH82 | MTS | 20 µM | 24 h | inhibition | 17.9% |
| COc1ccc(NCC(=O)Nc2c(C#N)sc(Nc3ccccc3)c2C(=O)Nc2ccc(OC)cc2)cc1 | HCT-116 | SRB | 1 nM | 48 h | viability | 99.5% |
| CCOC(=O)c1c(C)ncn1CC(c1cn(C)c2ccc([N+](=O)[O-])cc12)c1cn(C)c2ccc([N+](=O)[O-])cc12 | DH82 | MTS | 200 µM | 72 h | inhibition | 43% |
| CC(C)Cc1nn(C)c(=O)c2c(SCCCO)n(Cc3ccc(Cl)nc3)cc12 | Raji | MTT |  | 96 h | EC50 | 1000 nM |
| COc1ccc(C=NNC(=O)c2sc(Nc3ccccc3)c(C(=O)Nc3ccc(OC)cc3)c2NC(C)=O)cc1 | HCT-116 | SRB | 0.1 µM | 48 h | viability | 72.5% |
